Measured values published in ChEMBL document CHEMBL1132439, “Selective A(3) adenosine receptor antagonists: water-soluble 3, 5-diacyl-1,2,4-trialkylpyridinium salts and their oxidative generation from dihydropyridine precursors” (J Med Chem, 1999).

What was measured:
[1] = target: Adenosine receptor A2a (Rattus norvegicus) (UniProt P30543); test: Displacement of [3H]CGS-21680 from Adenosine A2A receptor of rat striatal membranes at 10^-4M; assay type: cell membranes; conditions: Membrane
Summary of the method: (§1)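 Rat striatal membranes prepared with adenosine deaminase 3 units/mL, also present in a 30 min preincubation at 30 °C and during radioligand incubation. Nonspecific binding defined with 20 μM 2-chloroadenosine. Compounds dissolved in DMSO, diluted in buffer (≤1% DMSO). Filtration over GF/B filters. IC50 from at least five competitor concentrations spanning 3 log units, converted to Ki by Cheng-Prusoff; n = 3–6, or % specific binding displaced at 10⁻⁴ M.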

[2] = target: T1, Adenosine receptor A1 (Rattus norvegicus) (UniProt P25099); test: Displacement of [3H]R-PIA from Adenosine A1 receptor from rat brain membranes at 10^-4M; assay type: cell membranes; conditions: Membrane
T1 sequence (whole entry): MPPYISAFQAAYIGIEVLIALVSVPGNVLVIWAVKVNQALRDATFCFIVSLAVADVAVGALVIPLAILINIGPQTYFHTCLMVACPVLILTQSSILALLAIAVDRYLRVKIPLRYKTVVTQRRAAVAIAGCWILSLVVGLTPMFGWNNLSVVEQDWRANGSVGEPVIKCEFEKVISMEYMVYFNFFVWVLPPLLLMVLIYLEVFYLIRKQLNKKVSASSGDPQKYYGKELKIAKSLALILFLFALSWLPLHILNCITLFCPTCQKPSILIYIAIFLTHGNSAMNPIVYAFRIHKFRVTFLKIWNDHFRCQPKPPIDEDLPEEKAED
Summary of the method: (§2)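 Rat cerebral cortex membranes prepared with adenosine deaminase 3 units/mL, also present in a 30 min preincubation at 30 °C and during radioligand incubation. Nonspecific binding defined with 10 μM 2-chloroadenosine. Compounds dissolved in DMSO, diluted in buffer (≤1% DMSO). Filtration over GF/B filters.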

Adenosine receptor A2a = Adenosine receptor A2a (Rattus norvegicus, UniProt P30543); test: Displacement of [3H]CGS-21680 from Adenosine A2A receptor of rat striatal membranes.; assay type: cell membranes, Membrane; summary of the method: as §1
Adenosine receptor A2a, sequence (P30543 whole entry): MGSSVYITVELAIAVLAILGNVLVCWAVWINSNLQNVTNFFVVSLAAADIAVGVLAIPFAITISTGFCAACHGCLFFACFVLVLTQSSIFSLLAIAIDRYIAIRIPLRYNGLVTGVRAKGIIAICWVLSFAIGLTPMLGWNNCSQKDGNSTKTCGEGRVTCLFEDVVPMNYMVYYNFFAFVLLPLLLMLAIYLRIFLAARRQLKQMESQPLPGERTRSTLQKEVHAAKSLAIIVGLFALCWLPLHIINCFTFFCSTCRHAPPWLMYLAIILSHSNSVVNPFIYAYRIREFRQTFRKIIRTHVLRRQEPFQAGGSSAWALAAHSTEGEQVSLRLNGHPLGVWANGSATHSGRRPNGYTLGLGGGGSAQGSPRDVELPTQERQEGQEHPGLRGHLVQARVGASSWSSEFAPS

Adenosine receptor A1 = target: T2, Adenosine receptor A1 (Rattus norvegicus, UniProt P25099); test: (§3) Displacement of [3H]R-PIA from Adenosine A1 receptor of rat brain membranes; assay type: cell membranes, Membrane; summary of the method: as §2
T2 sequence (P25099 whole entry): T1 sequence (whole entry)

[3] = target: T1, Adenosine receptor A1 (Rattus norvegicus); test: as §3; assay type: cell membranes; conditions: Membrane; summary of the method: as §2

Adenosine receptor A2a (Rattus norvegicus), sequence (P30543 whole entry): as above

| Displacement [1] [%] | Displacement [2] [%] | Ki (Adenosine receptor A2a) [µM] | Ki (Adenosine receptor A1) [µM] | Displacement [3] [%] | SMILES |
| --- | --- | --- | --- | --- | --- |
| – | < 10 | 18.7 | – | – | CCCOC(=O)c1c(CC)c(C(=O)SCC)c(CC)[n+](C)c1-c1ccccc1 |
| – | – | 7.72 | – | – | CCOC(=O)c1c(CC)c(C(=O)SCC)c(CC)[n+](C)c1C1CCCC1 |
| – | – | 11.6 | 31.9 | – | CCOC(=O)c1c(CC)c(C(=O)SCC)c(CC)[n+](C)c1-c1ccccc1 |
| – | – | 6.02 | 14.5 | – | CCCCc1c(C(=O)SCC)c(CC)c(C(=O)OCC)c(-c2ccccc2)[n+]1C |
| 28 | – | – | 76.9 | – | CCC[n+]1c(CC)c(C(=O)SCC)c(CC)c(C(=O)OCC)c1-c1ccccc1 |
| – | – | 33.2 | 88 | – | CCOC(=O)c1c(CC)c(C(=O)SCC)c(C2CCC2)[n+](C)c1-c1ccccc1 |
| 25 | – | – | – | – | CCOC(=O)c1c(CC)c(C(=O)SCC)c(CC)[n+](CC)c1-c1ccccc1 |
| – | 30 | 56.6 | – | – | CCSC(=O)c1c(CC)c(C(=O)OCCF)c(-c2ccccc2)[n+](C)c1CC |

Second part, the molecule before the results:

| SMILES | Displacement [1] [%] | Displacement [2] [%] | Ki (Adenosine receptor A2a) [µM] | Ki (Adenosine receptor A1) [µM] | Displacement [3] [%] |
| --- | --- | --- | --- | --- | --- |
| CCCOC(=O)c1c(CCC)c(C(=O)SCC)c(CC)[n+](C)c1-c1ccccc1 | 25 | < 10 | – | – | – |
| CCOC(=O)c1c(CCN2C(=O)c3ccccc3C2=O)c(C(=O)SCC)c(CC)[n+](C)c1-c1ccccc1 | – | – | 2.15 | 1.53 | – |
| CCCOC(=O)c1c(CCC)c(C(=O)SCC)c(CCOCc2ccccc2)[n+](C)c1-c1ccccc1 | – | – | 11.9 | – | 21 |
| CCCOC(=O)c1c(CCC)c(C(=O)SCCCF)c(CC)[n+](C)c1-c1ccccc1 | – | < 10 | 7.37 | – | – |
| CCOC(=O)c1c(CC)c(C(=O)SCC)c(C)[n+](C)c1-c1ccccc1 | – | 22 | 20.8 | – | – |
| CCCOC(=O)c1c(CCSC(C)=O)c(C(=O)SCC)c(CC)[n+](C)c1-c1ccccc1 | – | 45 | 53.2 | – | – |
